Data: ChEMBL document CHEMBL3352499, “One pot three components microwave assisted and conventional synthesis of new 3-(4-chloro-2-hydroxyphenyl)-2-(substituted) thiazolidin-4-one as antimicrobial agents” (Bioorg Med Chem Lett, 2014)
≈ marks a conversion by molar mass, not a printed value.

tested on: Aspergillus niger; assay: Fungicidal activity against Aspergillus niger NCIM-1196 after 48 to 72 hrs by two fold serial macrodilution technique; type: functional; conditions: not given
In short: (§1)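 Serial subcultivation followed 72 h of exposure to compounds dissolved in saline containing 5% DMSO. MBC/MFC was the lowest concentration with no visible growth, taken as 99.5% killing of the original inoculum. Runs were in triplicate, with the mean reading used.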

Row | Structure (SMILES) | MFC [µg/mL]
1 | O=C1CSC(c2cccs2)N1c1ccc(Cl)cc1O (stereo unspecified) | 155 (≈ 497 µM)
2 | O=C1CSC(c2ccccn2)N1c1ccc(Cl)cc1O (stereo unspecified) | 155 (≈ 505 µM)

tested on: Aspergillus flavus; assay: Fungicidal activity against Aspergillus flavus NCIM-539 after 48 to 72 hrs by two fold serial macrodilution technique; type: functional; conditions: not given; in short: as §1

Row | Structure (SMILES) | MFC [µg/mL]
3 | O=C1CSC(c2cccs2)N1c1ccc(Cl)cc1O (stereo unspecified) | 45 (≈ 144 µM)
4 | O=C1CSC(c2ccccn2)N1c1ccc(Cl)cc1O (stereo unspecified) | 165 (≈ 538 µM)

tested on: Cryptococcus neoformans; assay: Fungicidal activity against Cryptococcus neoformans NCIM-3378 after 48 to 72 hrs by two fold serial macrodilution technique; type: functional; conditions: not given; in short: as §1

Row | Structure (SMILES) | MFC [µg/mL]
5 | O=C1CSC(c2cccs2)N1c1ccc(Cl)cc1O (stereo unspecified) | 160 (≈ 513 µM)
6 | O=C1CSC(c2ccccn2)N1c1ccc(Cl)cc1O (stereo unspecified) | 150 (≈ 489 µM)

tested on: MCF7; assay: Cytotoxicity against human MCF7 cells by SRB method; type: cell-based; conditions: not given
In short: (§2)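 SRB colorimetric growth assay. IC50, in µM, was the concentration inhibiting cell growth by 50% relative to untreated control cells. Runs were in triplicate in three independent experiments, with means reported. The positive control was doxorubicin.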

Row | Structure (SMILES) | IC50 [µM]
7 | O=C1CSC(c2cccs2)N1c1ccc(Cl)cc1O (stereo unspecified) | 64.9
8 | O=C1CSC(c2ccccn2)N1c1ccc(Cl)cc1O (stereo unspecified) | 88.7

tested on: Aspergillus niger; assay: Antimicrobial activity against Aspergillus niger NCIM-1196 after 20 hrs by two fold serial macrodilution technique; type: functional; conditions: NCIM-1196, 20 h

Row | MIC [µg/mL] | Structure (SMILES)
9 | 70 (≈ 224 µM) | O=C1CSC(c2cccs2)N1c1ccc(Cl)cc1O (stereo unspecified)
10 | 80 (≈ 261 µM) | O=C1CSC(c2ccccn2)N1c1ccc(Cl)cc1O (stereo unspecified)

tested on: HeLa; assay: Cytotoxicity against human HeLa cells by SRB method; type: cell-based; conditions: not given; in short: as §2

Row | Structure (SMILES) | IC50 [µM]
11 | O=C1CSC(c2cccs2)N1c1ccc(Cl)cc1O (stereo unspecified) | 66.6
12 | O=C1CSC(c2ccccn2)N1c1ccc(Cl)cc1O (stereo unspecified) | 87.2

tested on: Aspergillus flavus; assay: Antimicrobial activity against Aspergillus flavus NCIM-539 after 20 hrs by two fold serial macrodilution technique; type: functional; conditions: NCIM-539, 20 h

Row | MIC [µg/mL] | Structure (SMILES)
13 | 25 (≈ 80.2 µM) | O=C1CSC(c2cccs2)N1c1ccc(Cl)cc1O (stereo unspecified)
14 | 100 (≈ 326 µM) | O=C1CSC(c2ccccn2)N1c1ccc(Cl)cc1O (stereo unspecified)

tested on: Staphylococcus aureus; assay: Antimicrobial activity against Staphylococcus aureus NCIM-2901 after 20 hrs by two fold serial macrodilution technique; type: functional; conditions: NCIM-2901, 20 h
In short: (§3)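 Serial macrodilution in 96-well microtiter plates. Compounds were dissolved in saline (0.8% NaCl) containing 5% DMSO, and strains were incubated with a range of concentrations for 20 h at 37 °C on a rotary shaker (160 rpm). MIC was the lowest concentration without growth. Runs were in triplicate, with the mean taken. The negative control was 5% DMSO.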

Row | MIC [µg/mL] | Structure (SMILES)
15 | 60 (≈ 192 µM) | O=C1CSC(c2cccs2)N1c1ccc(Cl)cc1O (stereo unspecified)
16 | 60 (≈ 196 µM) | O=C1CSC(c2ccccn2)N1c1ccc(Cl)cc1O (stereo unspecified)

tested on: Escherichia coli; assay: Antimicrobial activity against Escherichia coli NCIM-2256 after 20 hrs by two fold serial macrodilution technique; type: functional; conditions: NCIM-2256, 20 h; in short: as §3

Row | MIC [µg/mL] | Structure (SMILES)
17 | 85 (≈ 273 µM) | O=C1CSC(c2cccs2)N1c1ccc(Cl)cc1O (stereo unspecified)
18 | 90 (≈ 293 µM) | O=C1CSC(c2ccccn2)N1c1ccc(Cl)cc1O (stereo unspecified)

tested on: Candida albicans; assay: Antimicrobial activity against Candida albicans NCIM-3471 after 20 hrs by two fold serial macrodilution technique; type: functional; conditions: NCIM-3471, 20 h

Row | MIC [µg/mL] | Structure (SMILES)
19 | 100 (≈ 321 µM) | O=C1CSC(c2cccs2)N1c1ccc(Cl)cc1O (stereo unspecified)
20 | 55 (≈ 179 µM) | O=C1CSC(c2ccccn2)N1c1ccc(Cl)cc1O (stereo unspecified)

tested on: Bacillus subtilis; assay: Bactericidal activity against Bacillus subtilis NCIM-2063 after 72 hrs by two fold serial macrodilution technique; type: functional; conditions: NCIM-2063, 72 h; in short: as §1

Row | Structure (SMILES) | MBC [µg/mL]
21 | O=C1CSC(c2cccs2)N1c1ccc(Cl)cc1O (stereo unspecified) | 55 (≈ 176 µM)
22 | O=C1CSC(c2ccccn2)N1c1ccc(Cl)cc1O (stereo unspecified) | 165 (≈ 538 µM)

tested on: Cryptococcus neoformans; assay: Antimicrobial activity against Cryptococcus neoformans NCIM-3378 after 20 hrs by two fold serial macrodilution technique; type: functional; conditions: NCIM-3378, 20 h

Row | MIC [µg/mL] | Structure (SMILES)
23 | 95 (≈ 305 µM) | O=C1CSC(c2cccs2)N1c1ccc(Cl)cc1O (stereo unspecified)
24 | 75 (≈ 244 µM) | O=C1CSC(c2ccccn2)N1c1ccc(Cl)cc1O (stereo unspecified)

tested on: Salmonella typhimurium; assay: Bactericidal activity against […] after 72 hrs by two fold serial macrodilution technique; type: functional, Salmonella enterica subsp. enterica serovar Typhimurium; conditions: Salmonella enterica; in short: as §1

Row | Structure (SMILES) | MBC [µg/mL]
25 | O=C1CSC(c2cccs2)N1c1ccc(Cl)cc1O (stereo unspecified) | 155 (≈ 497 µM)
26 | O=C1CSC(c2ccccn2)N1c1ccc(Cl)cc1O (stereo unspecified) | 150 (≈ 489 µM)

tested on: Candida albicans; assay: Fungicidal activity against Candida albicans NCIM-3471 after 48 to 72 hrs by two fold serial macrodilution technique; type: functional; conditions: not given; in short: as §1

Row | Structure (SMILES) | MFC [µg/mL]
27 | O=C1CSC(c2cccs2)N1c1ccc(Cl)cc1O (stereo unspecified) | 160 (≈ 513 µM)
28 | O=C1CSC(c2ccccn2)N1c1ccc(Cl)cc1O (stereo unspecified) | 155 (≈ 505 µM)

tested on: Escherichia coli; assay: Bactericidal activity against Escherichia coli NCIM-2256 after 72 hrs by two fold serial macrodilution technique; type: functional; conditions: NCIM-2256, 72 h; in short: as §1

Row | Structure (SMILES) | MBC [µg/mL]
29 | O=C1CSC(c2cccs2)N1c1ccc(Cl)cc1O (stereo unspecified) | 160 (≈ 513 µM)
30 | O=C1CSC(c2ccccn2)N1c1ccc(Cl)cc1O (stereo unspecified) | 165 (≈ 538 µM)

tested on: Salmonella typhimurium; assay: Antimicrobial activity against […] after 20 hrs by two fold serial macrodilution technique; type: functional, Salmonella enterica subsp. enterica serovar Typhimurium; conditions: Salmonella enterica; in short: as §3

Row | MIC [µg/mL] | Structure (SMILES)
31 | 70 (≈ 224 µM) | O=C1CSC(c2cccs2)N1c1ccc(Cl)cc1O (stereo unspecified)
32 | 85 (≈ 277 µM) | O=C1CSC(c2ccccn2)N1c1ccc(Cl)cc1O (stereo unspecified)

tested on: Bacillus subtilis; assay: Antimicrobial activity against Bacillus subtilis NCIM-2063 after 20 hrs by two fold serial macrodilution technique; type: functional; conditions: NCIM-2063, 20 h; in short: as §3

Row | MIC [µg/mL] | Structure (SMILES)
33 | 35 (≈ 112 µM) | O=C1CSC(c2cccs2)N1c1ccc(Cl)cc1O (stereo unspecified)
34 | 85 (≈ 277 µM) | O=C1CSC(c2ccccn2)N1c1ccc(Cl)cc1O (stereo unspecified)

tested on: Staphylococcus aureus; assay: Bactericidal activity against Staphylococcus aureus NCIM-2901 after 72 hrs by two fold serial macrodilution technique; type: functional; conditions: NCIM-2901, 72 h; in short: as §1

Row | Structure (SMILES) | MBC [µg/mL]
35 | O=C1CSC(c2cccs2)N1c1ccc(Cl)cc1O (stereo unspecified) | 150 (≈ 481 µM)
36 | O=C1CSC(c2ccccn2)N1c1ccc(Cl)cc1O (stereo unspecified) | 155 (≈ 505 µM)
